# Source: ChEMBL document CHEMBL4145466, “Design, synthesis, and biological evaluation of novel combretastatin A-4 thio derivatives as microtubule targeting agents” (Eur J Med Chem, 2018)
# Legend:
# [1] = test system: A-431; assay: Cytotoxicity against human A431 cells after 48 hrs by MTT assay; type: functional, cell-based; conditions: A-431, 48 h
# Summary of the method: (§1)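 Cells in DMEM with 10% FBS were plated at 2 × 10^4 per well and left overnight, then treated for 48 h at 0.6–20 µM (six concentrations) from 10 mM DMSO stocks. MTT was added for 2 h, and formazan was dissolved in DMSO and read at 570 nm. Viability was expressed as % of control, with IC50 taken from dose-response curves. Results are mean ± SD of three independent experiments.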
# [2] = test system: HeLa; assay: Cytotoxicity against human HeLa cells after 48 hrs by MTT assay; type: functional, cell-based; summary of the method: as §1
# [3] = test system: MCF7; assay: Cytotoxicity against human MCF7 cells after 48 hrs by MTT assay; type: functional, cell-based; conditions: MCF7, 48 h; summary of the method: as §1
# [4] = test system: MDA-MB-231; assay: Cytotoxicity against human MDA-MB-231 cells after 48 hrs by MTT assay; type: functional, cell-based; conditions: MDA-MB-231, 48 h; summary of the method: as §1
# [5] = test system: A549; assay: Cytotoxicity against human A549 cells after 48 hrs by MTT assay; type: functional, cell-based; conditions: A549, 48 h
# [6] = test system: SK-OV-3; assay: Cytotoxicity against human SKOV3 cells after 48 hrs by MTT assay; type: functional, cell-based; conditions: SK-OV-3, 48 h; summary of the method: as §1
# [7] = test system: HaCaT; assay: Cytotoxicity against human HaCaT cells after 48 hrs by MTT assay; type: cell-based; summary of the method: as §1
# [8] = Cytotoxicity against human CCD39Lu cells after 48 hrs by MTT assay; type: cell-based; summary of the method: as §1
# [9] = Inhibition of porcine tubulin polymerization after 1 hr by spectrophotometric analysis; design: species or system Sus scrofa
# Summary of the method: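 Polymerization was started by shifting from 4 °C to 37 °C, and absorbance was followed at 37 °C for 60 min. The vehicle served as control.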
IC50 [9],Structure (SMILES),IC50 [1],IC50 [2],IC50 [3],IC50 [4],IC50 [5],IC50 [6],IC50 [7],IC50 [8]
> 10 µM,COc1cc(-c2ncoc2-c2cc(Br)c(SC)c(OC)c2)cc(OC)c1OC,> 20 µM,> 20 µM,1.42 µM,17.9 µM,> 20 µM,> 20 µM,16.7 µM,> 20 µM
1.62 µM,COc1cc(-c2ocnc2-c2cc(OC)c(OC)c(OC)c2)ccc1SC,0.43 µM,0.645 µM,0.6 µM,0.85 µM,> 20 µM,1.48 µM,0.43 µM,> 20 µM
1.54 µM,COc1cc(-c2ocnc2-c2cc(Br)c(OC)c(OC)c2)ccc1SC,0.41 µM,0.44 µM,2.48 µM,0.76 µM,> 20 µM,1.03 µM,0.26 µM,> 20 µM
> 10 µM,COc1cc(-c2c(-c3cc(Br)c(OC)c(OC)c3)ncn2C)ccc1SC,13.6 µM,> 20 µM,2.2 µM,15.5 µM,> 20 µM,> 20 µM,> 20 µM,19.3 µM
4.8 µM,COc1ccc(-c2ocnc2-c2cc(Br)c(OC)c(OC)c2)cc1OC,12.3 µM,0.07 µM,6.1 µM,7.83 µM,0.5 µM,0.26 µM,10.1 µM,> 20 µM
2.97 µM,COc1ccc(-c2ocnc2-c2cc(OC)c(OC)c(OC)c2)cc1S,1.22 µM,4.44 µM,2.11 µM,2.87 µM,> 20 µM,3.18 µM,1.28 µM,> 20 µM

# Continued, compound first:
Structure (SMILES),IC50 [9],IC50 [1],IC50 [2],IC50 [3],IC50 [4],IC50 [5],IC50 [6],IC50 [7],IC50 [8]
COc1cc(/C(=C\c2cccc(OC)c2SC)C(=O)O)cc(OC)c1OC,> 10 µM,> 20 µM,> 20 µM,0.95 µM,> 20 µM,> 20 µM,> 20 µM,> 20 µM,> 20 µM
COc1cc(-c2ncn(C)c2-c2cc(Br)c(SC)c(OC)c2)cc(OC)c1OC,> 10 µM,16.6 µM,8.18 µM,2.51 µM,> 20 µM,> 20 µM,> 20 µM,> 20 µM,6.13 µM
COc1cc(/C=C\c2cccc(OC)c2SC)cc(OC)c1OC,> 10 µM,3.61 µM,6.18 µM,0.65 µM,11.7 µM,> 20 µM,14.5 µM,9.56 µM,> 20 µM
COc1cc(-c2ncoc2-c2ccccc2SC)cc(OC)c1OC,0.86 µM,> 20 µM,7.33 µM,1.43 µM,> 20 µM,> 20 µM,> 20 µM,> 20 µM,> 20 µM
COc1ccc(-c2c(-c3cc(OC)c(SC)c(OC)c3)ncn2C)cc1O,6.67 µM,0.43 µM,0.39 µM,1.63 µM,0.39 µM,> 20 µM,1.72 µM,0.5 µM,> 20 µM
COc1cc(/C(=C\c2ccccc2SC)C(=O)O)cc(OC)c1OC,> 10 µM,> 20 µM,> 20 µM,1.84 µM,> 20 µM,> 20 µM,> 20 µM,> 20 µM,> 20 µM
COc1cc(-c2ncn(C)c2-c2ccccc2SC)cc(OC)c1OC,> 10 µM,> 20 µM,> 20 µM,2.29 µM,> 20 µM,> 20 µM,> 20 µM,> 20 µM,> 20 µM
COc1cc(/C=C\c2ccccc2SC)cc(OC)c1OC,> 10 µM,8.22 µM,11.7 µM,2.35 µM,14.2 µM,> 20 µM,14.1 µM,12.8 µM,> 20 µM
COc1ccc(-c2c(-c3cc(Br)c(OC)c(OC)c3)ncn2C)cc1SC,> 10 µM,> 20 µM,> 20 µM,5.24 µM,> 20 µM,> 20 µM,> 20 µM,> 20 µM,> 20 µM
